From ChEMBL document CHEMBL1151709, “Antileishmanial constituents of the Panamanian endophytic fungus Edenia sp” (J Nat Prod, 2008)

Assays:
Leishmania donovani = experiment: Antileishmanial activity against Leishmania donovani LD-1S/MHOM/SD/00-strain 1S amastigotes; format: functional, organism-based
In short: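 Axenic (cell-free) L. donovani amastigotes; parasite growth and survival read with PicoGreen. Single-concentration screen at 10 μg/mL in duplicate, expressed as % growth versus control; samples at ≤50% growth then tested at […], 0.08, 0.4, 2 and 10 μg/mL to derive IC50. Amphotericin B positive control.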

Trypanosoma cruzi = experiment: Antitrypanosomal activity against Trypanosoma cruzi; format: functional, organism-based
In short: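 Buckner et al. protocol with nifurtimox as positive control; tested in duplicate at 10, 2, 0.4, 0.08 and 0.016 μg/mL.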

[1] = Therapeutic index, ratio of IC50 for african green monkey Vero cells to IC50 for Leishmania donovani LD-1S/MHOM/SD/00-strain 1S amastigotes; format: cell-based; settings: read-out: Ratio IC50
In short: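 Therapeutic window calculated as Vero-cell IC50 (MTT cytotoxicity) divided by IC50 against axenic L. donovani amastigotes (PicoGreen growth/survival assay).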

Plasmodium falciparum = experiment: Antimalarial activity against Plasmodium falciparum; format: functional, organism-based
In short: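 Run per the authors' earlier protocol with chloroquine as positive control; duplicate wells at 10, 2, 0.4, 0.08 and 0.016 μg/mL.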

Vero = experiment: Cytotoxicity against african green monkey Vero cells by MTT assay; format: cell-based; settings: Chlorocebus sabaeus
[2] = Leishmania donovani, 1S, read-out: IC50

| IC50 (Trypanosoma cruzi) | IC50 (Plasmodium falciparum) [µM] | SMILES | IC50 (Leishmania donovani; [2]) | selectivity ratio [1] | IC50 (Vero) [µM] | IC50 (Leishmania donovani) [µg/mL] |
| --- | --- | --- | --- | --- | --- | --- |
|  |  | COc1cc2c(c(OC)c1)C(C)=[N+](c1ccc(OC)c3c(OC)cc(C)cc13)[C@@H](C)C2.O=C([O-])C(F)(F)F [ANCISANCISTROCLADINIUM A] | 0.722 µg/mL |  |  |  |
| > 10 µM | 16.5 | O=C1C=C[C@]23Oc4ccc(O)c5c4[C@](CCC5=O)(Oc4cccc1c42)O3 [PREUSSOMERIN EG1] | 0.12 µM | 75 | 9 |  |
| 18.5 µM | > 10 | O=C1CCC2(Oc3cccc4cccc(c34)O2)c2cccc(O)c21 [PALMARUMYCIN CP2] | 3.93 µM | 41 | 162 |  |
| 26.5 µM | > 10 | Oc1cccc2c1[C@@H](O)CCC21Oc2cccc3cccc(c23)O1 | 8.4 µM | 18 | 150 |  |
| 3 µg/mL |  | CC1CS(=O)(=O)CCN1/N=C/c1ccc([N+](=O)[O-])o1 (centres undefined) [NIFURTIMOX] |  |  |  |  |
| > 10 µM | > 10 | O=C1C=CC(=O)C2=C1[C@@H](O)CCC21Oc2cccc3cccc(c23)O1 | 0.62 µM | 245 | 152 |  |
| > 10 µM | > 10 | O=C1CCC2(Oc3cccc4cccc(c34)O2)c2c(O)ccc(O)c21 [PALMARUMYCIN CP17] | 1.34 µM | 130 | 174 |  |
|  |  | COc1cc2c(c(OC)c1)C(C)=[N+](c1ccc3cc(C)cc(OC)c3c1O)[C@@H](C)C2.O=C([O-])C(F)(F)F [ANCISTROCLADINIUM B] | 1.1 µg/mL |  |  |  |
|  |  | C[C@@H]1[C@H](O)[C@@H](C)/C=C/C=C/C=C/C=C/C=C/C=C/C=C/[C@H](O[C@@H]2O[C@H](C)[C@@H](O)[C@H](N)[C@@H]2O)C[C@@H]2O[C@](O)(C[C@@H](O)C[C@@H](O)[C@H](O)CC[C@@H](O)C[C@@H](O)CC(=O)O[C@H]1C)C[C@H](O)[C@H]2C(=O)O [AMPHOTERICIN B] |  |  |  | 0.07 |
